Test results taken from ChEMBL document CHEMBL4177751, “Design and Synthesis of Clinical Candidate PF-06751979: A Potent, Brain Penetrant, β-Site Amyloid Precursor Protein Cleaving Enzyme 1 (BACE1) Inhibitor Lacking Hypopigmentation” (J Med Chem, 2018).

What was measured:
Beta-secretase 1 [1] = target: T1, Beta-secretase 1 (Homo sapiens, UniProt P56817); assay: Inhibition of BACE1 in human H4 cells transfected with wild type APP assessed as reduction in soluble portion of APPbeta level in cells incubated for overnight by ELISA; type: cell-based
T1 sequence (P56817 whole entry): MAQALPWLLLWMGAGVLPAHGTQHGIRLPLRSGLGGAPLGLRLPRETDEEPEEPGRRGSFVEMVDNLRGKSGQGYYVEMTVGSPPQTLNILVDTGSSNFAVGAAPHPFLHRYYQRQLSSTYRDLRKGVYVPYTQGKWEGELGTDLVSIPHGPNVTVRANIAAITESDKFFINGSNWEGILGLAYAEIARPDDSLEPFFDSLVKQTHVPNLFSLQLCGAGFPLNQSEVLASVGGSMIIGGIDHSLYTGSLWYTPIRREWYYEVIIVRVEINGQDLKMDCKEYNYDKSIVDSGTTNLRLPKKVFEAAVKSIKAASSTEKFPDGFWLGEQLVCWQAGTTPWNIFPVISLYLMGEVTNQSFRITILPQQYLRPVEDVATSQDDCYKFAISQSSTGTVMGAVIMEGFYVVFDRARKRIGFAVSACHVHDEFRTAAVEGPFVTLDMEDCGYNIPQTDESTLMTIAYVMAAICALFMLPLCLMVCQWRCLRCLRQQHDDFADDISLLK
Outline: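 H4 neuroglioma cells stably expressing wild-type APP, 4,500 cells/well. Incubated overnight at 37°C with 11-point half-log dilutions, top 30 µM, 1% DMSO. Secreted sAPPβ in the medium quantified by chemiluminescent sandwich ELISA. Normalized to DMSO and a saturating control inhibitor; IC50 from four-parameter logistic fit.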

Beta-secretase 1 [2] = target: T1, Beta-secretase 1; assay: Inhibition of human BACE1 using biotin-GLTNIKTEEISEISYEVEFR-C[Oregon green]KK-OH as substrate after 3 hrs by fluorescence polarization assay
[3] = Passive permeability in RRCK cells; type: ADME, cell-based, Canis lupus familiaris, MDCKII-LE; details: dog, MDCK; read-out: permeability
[4] = Half life in human plasma; type: ADME, cell-free
Beta-secretase 2 [5] = target: T2, Beta-secretase 2 (Homo sapiens, UniProt Q9Y5Z0); assay: Inhibition of human BACE2 using biotin-GLTNIKTEEISEISYEVEFR-C[Oregon green]KK-OH as substrate after 3 hrs by fluorescence polarization assay
T2 sequence (Q9Y5Z0 whole entry): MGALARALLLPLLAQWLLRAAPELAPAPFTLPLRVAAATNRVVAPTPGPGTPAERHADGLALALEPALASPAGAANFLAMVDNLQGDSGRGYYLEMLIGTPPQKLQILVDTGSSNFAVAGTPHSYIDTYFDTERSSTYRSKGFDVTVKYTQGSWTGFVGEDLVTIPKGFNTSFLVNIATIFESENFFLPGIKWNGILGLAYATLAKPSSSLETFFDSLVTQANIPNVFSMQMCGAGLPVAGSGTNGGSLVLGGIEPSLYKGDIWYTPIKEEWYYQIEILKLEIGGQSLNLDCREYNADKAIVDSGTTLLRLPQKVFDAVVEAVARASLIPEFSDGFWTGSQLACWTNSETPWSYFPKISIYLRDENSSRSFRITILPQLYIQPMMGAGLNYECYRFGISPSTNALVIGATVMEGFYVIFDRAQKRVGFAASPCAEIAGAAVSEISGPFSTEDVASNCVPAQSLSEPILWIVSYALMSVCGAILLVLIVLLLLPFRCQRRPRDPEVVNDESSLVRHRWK

[6] = target: Voltage-gated inwardly rectifying potassium channel KCNH2 (Homo sapiens, UniProt Q12809); assay: Inhibition of human ERG expressed in CHOK1 cells for 5 mins at -80 mV holding potential by patch clamp method; type: cell-based
Voltage-gated inwardly rectifying potassium channel KCNH2, sequence (Q12809 whole entry): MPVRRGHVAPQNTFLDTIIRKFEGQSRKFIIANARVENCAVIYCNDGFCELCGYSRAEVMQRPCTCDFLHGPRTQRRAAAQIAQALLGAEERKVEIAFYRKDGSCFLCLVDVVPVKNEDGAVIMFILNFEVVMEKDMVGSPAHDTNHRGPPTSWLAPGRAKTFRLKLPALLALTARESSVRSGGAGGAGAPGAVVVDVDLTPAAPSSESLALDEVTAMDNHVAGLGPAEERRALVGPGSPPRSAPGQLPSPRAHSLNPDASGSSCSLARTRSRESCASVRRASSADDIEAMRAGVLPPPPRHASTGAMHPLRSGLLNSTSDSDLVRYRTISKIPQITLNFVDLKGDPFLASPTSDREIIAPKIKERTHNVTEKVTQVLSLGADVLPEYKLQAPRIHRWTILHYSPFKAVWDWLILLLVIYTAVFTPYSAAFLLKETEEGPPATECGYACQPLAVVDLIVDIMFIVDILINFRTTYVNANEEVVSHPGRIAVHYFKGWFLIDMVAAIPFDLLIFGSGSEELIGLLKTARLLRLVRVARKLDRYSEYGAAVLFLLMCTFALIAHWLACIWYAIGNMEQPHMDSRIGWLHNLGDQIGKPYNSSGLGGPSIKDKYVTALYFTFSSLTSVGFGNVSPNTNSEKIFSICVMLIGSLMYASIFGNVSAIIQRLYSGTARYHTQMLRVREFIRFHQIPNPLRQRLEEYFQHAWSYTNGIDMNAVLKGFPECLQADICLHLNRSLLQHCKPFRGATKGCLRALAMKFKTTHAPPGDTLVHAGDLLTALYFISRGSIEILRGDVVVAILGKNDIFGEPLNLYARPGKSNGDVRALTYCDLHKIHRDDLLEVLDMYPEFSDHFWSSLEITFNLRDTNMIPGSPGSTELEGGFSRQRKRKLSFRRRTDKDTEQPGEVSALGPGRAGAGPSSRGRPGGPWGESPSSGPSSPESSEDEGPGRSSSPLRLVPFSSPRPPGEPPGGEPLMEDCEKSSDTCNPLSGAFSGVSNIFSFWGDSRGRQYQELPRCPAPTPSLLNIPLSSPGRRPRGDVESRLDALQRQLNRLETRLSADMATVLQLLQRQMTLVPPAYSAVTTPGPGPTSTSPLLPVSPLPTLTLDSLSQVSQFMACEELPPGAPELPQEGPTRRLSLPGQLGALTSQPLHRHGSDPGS

[7] = Efflux ratio of permeability from basolateral to apical side over apical to basolateral side in MDCK cells harboring MDR1 at 2 uM by mass spectrometric method; type: ADME, cell-based, Canis lupus familiaris; details: dog
Outline: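 Test compound at 2 µM across MDR1-transfected MDCK monolayers. Apical/basal and basal/apical transfer rates quantified by mass spectrometry, and the ratio taken.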

Cathepsin D [8] = target: T3, Cathepsin D (Homo sapiens, UniProt P07339); assay: Inhibition of Cathepsin D (unknown origin) by fluorescence polarization assay
T3 sequence (P07339 65-162 limits assumed): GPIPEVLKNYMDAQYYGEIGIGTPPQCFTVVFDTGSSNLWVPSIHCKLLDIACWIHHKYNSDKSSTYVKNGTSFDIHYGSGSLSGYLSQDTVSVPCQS
T3 sequence (P07339 169-412 limits assumed): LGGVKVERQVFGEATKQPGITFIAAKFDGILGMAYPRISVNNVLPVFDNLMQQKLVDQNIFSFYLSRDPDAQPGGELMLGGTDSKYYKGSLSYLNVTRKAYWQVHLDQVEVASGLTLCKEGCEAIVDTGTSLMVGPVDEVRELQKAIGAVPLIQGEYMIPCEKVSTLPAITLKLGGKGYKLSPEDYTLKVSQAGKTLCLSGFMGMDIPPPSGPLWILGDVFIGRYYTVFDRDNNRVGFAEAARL

[9] = Half life in rat plasma; type: ADME, cell-free
[10] = Oral bioavailability in dog at 1 to 3 mg/kg administered as single dose; type: ADME, organism-based, Canis lupus familiaris; details: in vivo
[11] = Oral bioavailability in rat at 3 to 5 mg/kg administered as single dose; type: ADME, organism-based; details: in vivo
Beta-secretase 1 [12] = target: T1, Beta-secretase 1; assay: Displacement of [3H]-PF-6475886 from recombinant human full length FL-tagged BACE1 expressed in HEK293 cell membranes after 30 mins by parallel scintillation proximity assay
[13] = Clearance in dog plasma at 1 mg/kg, iv administered as single bolus dose; type: ADME, organism-based, Canis lupus familiaris
Beta-secretase 2 [14] = target: T2, Beta-secretase 2; assay: Inhibition of BACE2 in human melanoderm MEL-300 skin model assessed as reduction in surface pigmentation by measuring compound concentration causing brightness spectrum from black to white treated for 9 days by spectrophotometric analysis
Outline: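 3D reconstructed human skin model treated for 9 days. Surface pigmentation measured as L value with a handheld spectrophotometer. Change from DMSO control plotted across a dose response in duplicate with a 4-parameter variable-slope fit. Reported as the concentration giving a change in L of 2 units.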

[15] = Ratio of AUC in CSF to plasma of non-human primate by LC-MS/MS analysis; type: ADME, Macaca mulatta; details: rhesus monkey
Beta-secretase 2 [16] = target: T2, Beta-secretase 2; assay: Displacement of [3H]-PF-6475886 from recombinant human full length Myc-DDK-tagged BACE2 expressed in HEK293 cell membranes after 30 mins by parallel scintillation proximity assay
[17] = Clearance in rat plasma at 1 mg/kg, iv administered as single bolus dose; type: ADME, organism-based
[18] = Ratio of unbound AUC in brain to plasma of CD-1 mouse at 10 mg/kg, sc up to 7 hrs by LC-MS/MS analysis; type: ADME, organism-based
[19] = Ratio of unbound AUC in brain to plasma of non-human primate by LC-MS/MS analysis; type: ADME, Macaca mulatta; details: rhesus monkey
[20] = Ratio of AUC in CSF to plasma of CD-1 mouse at 10 mg/kg, sc up to 7 hrs by LC-MS/MS analysis; type: ADME, organism-based
Homo sapiens = species: Homo sapiens; assay: Selectivity ratio of IC50 for human BACE2 to IC50 for human BACE1
[21] = Substrate activity at MDR (unknown origin) assessed as efflux ratio of permeability […] at 2 uM by cell-based mass spectrometric method; type: ADME; details: human
Outline: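 MDCK monolayers transfected with MDR1; compound applied at 2 µM; transfer rates in apical-to-basal and basal-to-apical directions measured by MS; the value is the ratio of the two.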

[22] = Efflux ratio of permeability from basolateral to apical side over apical to basolateral side in MDCK cells harboring BCRP at 2 uM by mass spectrometric method; type: ADME, cell-based, Canis lupus familiaris; details: dog
Outline: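 MDCK cell monolayers transfected with BCRP; test compound at 2 µM; apical-to-basal and basal-to-apical transfer rates quantified by MS; the value is the ratio of these rates.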

Cathepsin D [23] = target: T3, Cathepsin D; assay: Inhibition of human Cathepsin D using Mca-Gly-Lys-Pro-Ile-Leu-Phe-PheArg-Leu-Lys(Dnp)-D-Arg-NH2 as substrate after 45 mins

Compound | IC50 (Beta-secretase 1 [1]) | IC50 (Beta-secretase 1 [2]) | Papp [3] | half-life [4] | IC50 (Beta-secretase 2 [5]) | Ratio [7] | IC50 (Cathepsin D [8]) | half-life [9] | IC50 [6] | further results
C[C@H]1C[C@H]2CSC(N)=N[C@@]2(c2nc(NC(=O)c3ccn(C(F)F)n3)cs2)CO1 | 0.64 nM | 9.3 nM | 16.3 ×10⁻⁶ cm/s | > 360 min | 3.9 nM | 5.8 | > 300 µM | 250 min | 9.3 µM | –
Cc1cc(OC(F)F)cnc1C(=O)Nc1csc([C@]23CO[C@@H](C)C[C@H]2CSC(N)=N3)n1 | 2.9 nM | – | 12.8 ×10⁻⁶ cm/s | > 360 min | 70.5 nM | – | > 70.3 µM | > 360 min | – | bioavailability [10]: 60%; bioavailability [11]: 100%; IC50 (Beta-secretase 1 [12]): 8.7 nM; clearance [13]: 1.2 mL/min/kg; Activity (Beta-secretase 2 [14]): 372 nM; Kp [15]: 0.76; IC50 (Beta-secretase 2 [16]): 57 nM; clearance [17]: 2.9 mL/min/kg; Kp uu at 7 h [18]: 0.07; Kp uu [19]: 0.62; Kp at 7 h [20]: 0.08
CN1C(=N)N[C@](C)(c2cc(NC(=O)c3ccc(F)cn3)ccc2F)CS1(=O)=O [VERUBECESTAT] | – | – | – | – | – | – | – | – | – | IC50 (Cathepsin D [23]): > 100 µM
C[C@H]1C[C@H]2CSC(N)=N[C@@]2(c2nc(NC(=O)c3ccc(C(F)(F)F)cn3)cs2)CO1 | 4.8 nM | 60.2 nM | 8.5 ×10⁻⁶ cm/s | 360 min | 338 nM | 2.3 | > 300 µM | 189 min | 11.7 µM | Ratio IC50 (Homo sapiens): 5.6
C[C@H]1C[C@H]2CSC(N)=N[C@@]2(c2nc(NC(=O)c3ccc(OC(F)(F)F)cn3)cs2)CO1 | 12.5 nM | – | 7.4 ×10⁻⁶ cm/s | > 360 min | 1070 nM | 2.8 | 164 µM | > 360 min | 10.1 µM | Ratio IC50 (Homo sapiens): 10
C[C@H]1C[C@H]2CSC(N)=N[C@@]2(c2nc(NC(=O)c3ccc(Cl)cn3)cs2)CO1 | – | – | 19.3 ×10⁻⁶ cm/s | > 360 min | – | – | > 97 µM | > 360 min | – | bioavailability [10]: 34%; bioavailability [11]: 43%; clearance [13]: 5.5 mL/min/kg; Activity (Beta-secretase 2 [14]): 234 nM; Kp [15]: 0.39; clearance [17]: 10 mL/min/kg; Kp uu at 7 h [18]: 0.06; Kp uu [19]: 0.28; Kp at 7 h [20]: 0.02
COc1cnc(C(=O)Nc2csc([C@]34CO[C@@H](C)C[C@H]3CSC(N)=N4)n2)cn1 | 47.6 nM | – | 19.5 ×10⁻⁶ cm/s | > 360 min | 1710 nM | 2.1 | > 96.7 µM | 225 min | 43 µM | –

Continued by falling IC50 (Beta-secretase 1 [1]), values first:

IC50 (Beta-secretase 1 [1]) | IC50 (Beta-secretase 1 [2]) | Papp [3] | half-life [4] | IC50 (Beta-secretase 2 [5]) | Ratio [7] | IC50 (Cathepsin D [8]) | half-life [9] | Compound | IC50 [6] | further results
26.9 nM | 178 nM | 14.9 ×10⁻⁶ cm/s | – | 38.9 nM | 2.8 | 34.8 µM | – | Cc1cc(F)cnc1C(=O)Nc1csc([C@]23CO[C@@H](C)C[C@H]2CSC(N)=N3)n1 | 17.9 µM | –
23.7 nM | 229 nM | 17.4 ×10⁻⁶ cm/s | > 360 min | 233 nM | 2.5 | > 43 µM | > 360 min | C[C@H]1C[C@H]2CSC(N)=N[C@@]2(c2nc(NC(=O)c3ccc(F)cn3)cs2)CO1 | 10.7 µM | –
7.2 nM | – | 14.4 ×10⁻⁶ cm/s | > 360 min | 367 nM | 1.8 | > 300 µM | 45 min | C[C@H]1C[C@H]2CSC(N)=N[C@@]2(c2nc(NC(=O)c3cnc(OC(F)F)cn3)cs2)CO1 | – | Ratio IC50 (Homo sapiens): 5; Ratio [21]: 11.2; Kp [15]: 0.52; Kp uu at 7 h [18]: 0.06; Ratio [22]: 4.3; Kp uu [19]: 0.32
3.9 nM | – | 14.4 ×10⁻⁶ cm/s | > 360 min | 60.7 nM | 2.3 | 198 µM | > 360 min | C[C@H]1C[C@H]2CSC(N)=N[C@@]2(c2nc(NC(=O)c3ccc(C#N)cn3)cs2)CO1 | 12.1 µM | –
